# Results pooled from the literature.
# Each line is one published result; the experiments were not run side by side.
# ADRB3: Beta-3 adrenergic receptor (ADRB3, Homo sapiens, UniProt P13945)
# MMP13: Collagenase 3 (MMP13, Homo sapiens, UniProt P45452)
SMILES,target,test,conditions,inhibition [%]
C#Cc1n[nH]c2c(-c3cn([C@@H](C)c4ccccn4)c(=O)[nH]c3=O)cc(F)cc12,"Serine/threonine-protein kinase Sgk1 (SGK1, Homo sapiens, UniProt O00141)","enzyme activity, inhibitor",0.1 µM,-0.7
O=C(Nc1cccnn1)N1CCN([C@@H]2CCOc3cc(C(F)(F)F)ccc32)CC1,ADRB3,cell-free assay,20 µM,-4
CCOC(=O)c1ccc(OC(=O)CCCCCNC(=N)N)cc1,MMP13,"enzyme activity, inhibitor",10 µM,13
CC(C)C[C@H](NC(=O)[C@H](Cc1ccccc1)NC(=O)c1cnccn1)B(O)O,"Lysosomal Pro-X carboxypeptidase (PRCP, Homo sapiens, UniProt P42785)","enzyme activity, inhibitor",33 µM,77.9
COC(=O)NCCc1c(C(O)c2ccccc2)[nH]c2ccc(OC)cc12 (centres unmarked),"Calmodulin-1 (CALM1, Homo sapiens, UniProt P0DP23)","enzyme activity, inhibitor",50 µM,40 to 50
O=C(NC[C@H](O)CO)[C@@H]1C[C@H](c2ccccc2)CCN1 (mixture of isomers),ADRB3,"ligand displacement, radioligand",10 µM,-11.2
c1ccc(C(NCCNC(c2ccccc2)c2ccccc2)c2ccccc2)cc1,"Adenosine receptor A2b (ADORA2B, Homo sapiens, UniProt P29275)",cell-free assay,10 µM,-2
Cc1nc(C(C)(C)NC(=O)O[C@@H]2CN3CCC2CC3)cs1,"N-terminal Xaa-Pro-Lys N-methyltransferase 1 (Homo sapiens, UniProt Q9BV86)","enzyme activity, inhibitor, fluorescence",100 µM,< 50
COc1ccc(N=Nc2ccc3[nH]cc(CCN(C)C)c3c2)cc1,"5-hydroxytryptamine receptor 4 (HTR4, Homo sapiens, UniProt Q13639)","ligand displacement, radioligand",10 µM,< 50
COCc1c(-c2cc3cc(C)cc(OC)c3s2)c2c(N)ncnn2c1CN1CCNC(=O)C1,ADRB3,"ligand displacement, radioligand",10 µM,9
COc1ccc(S(=O)(=O)N2CCCCC2)cc1C,"Thyrotropin-releasing hormone receptor (TRHR, Homo sapiens, UniProt P34981)","ligand displacement, radioligand",10 µM,< 30
C[C@H](C(=O)N[C@H]1COc2ccccc2[C@@H]1S(C)(=O)=O)c1ccc(F)cc1,MMP13,"enzyme activity, inhibitor",10 µM,-4
COc1cc(Nc2ncc(F)c(Nc3ccc4c(n3)NC(=O)C(C)(C)O4)n2)cc(OC)c1OC,"Calcium/calmodulin-dependent protein kinase type II subunit gamma (CAMK2G, Homo sapiens, UniProt Q13555)","binding, competition with immobilised ligand",10 µM,47
C#Cc1n[nH]c2c(-c3cn([C@@H](C)c4ccccc4)c(=O)[nH]c3=O)cc(F)cc12,"Dual specificity protein kinase CLK2 (CLK2, Homo sapiens, UniProt P49760)","enzyme activity, inhibitor",0.1 µM,3.8
